In brackets after ≈: the same amount, converted by molar mass.
Columns and labels:
Staphylococcus aureus [1] = experiment: Antibacterial activity against Staphylococcus aureus by broth microdilution method; format: functional
Staphylococcus aureus [2] = experiment: Antibacterial activity against methicillin-resistant Staphylococcus aureus 34380 by broth microdilution method; format: functional
Outline: (§1)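 MIC (defined as MIC99) determined by broth microdilution in 0.1-strength brain heart infusion broth. Cultures were diluted in growth medium to an inoculum of about 10^5 CFU/mL. Stocks of the amphiphiles were made in aqueous triethanolamine (5% w/v). Vancomycin stock was 500 mg/L in sterile water. Measurements were done in duplicate. Lines 1-6 are recent patient MRSA isolates.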

Staphylococcus aureus [3] = experiment: Antibacterial activity against methicillin-resistant Staphylococcus aureus ATCC 43330 by broth microdilution method; format: functional; outline: as §1
Staphylococcus aureus [4] = experiment: Antibacterial activity against methicillin-resistant Staphylococcus aureus 36361 by broth microdilution method; format: functional; outline: as §1
[5] = Critical micelle concentration of the compound in full-strength brain heart infusion broth by dye-covered glass-bead release; conditions: pH 7.4
Staphylococcus aureus [6] = experiment: Antibacterial activity against methicillin-resistant Staphylococcus aureus 522870 by broth microdilution method; format: functional; outline: as §1
[7] = Cytotoxicity in sheep RBC assessed as hemolysis after 15 mins by microplate reader; format: cell-based, Ovis aries; conditions: erythrocyte, 0.25 h
Outline: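 Washed defibrinated sheep red cells (1.1 × 10^7 cells/mL) in PBS pH 7.4, or in full-strength BHIB, were mixed 1:1 with compound diluted from 5% triethanolamine stock. Incubation was 15 min at 37 °C, then cells were pelleted at 5000g for 20 min. Supernatant A540 was read against 0.1% Triton X-100 (complete lysis). EC10 was the lowest concentration giving 10% lysis, in duplicate.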

Staphylococcus aureus [8] = experiment: Antibacterial activity against Staphylococcus aureus ATCC 6358 by broth microdilution method; format: functional
Outline: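 Log-phase cultures diluted and tested by broth microdilution in 0.1-strength brain heart infusion broth at about 10^5 CFU/mL inoculum. Amphiphile stocks were 12,500 µg/mL in 5% w/v aqueous triethanolamine. MIC was taken as MIC99 and run in duplicate.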

Staphylococcus aureus [9] = experiment: Antibacterial activity against methicillin-resistant Staphylococcus aureus 523000 by broth microdilution method; format: functional; outline: as §1
Staphylococcus aureus [10] = experiment: Antibacterial activity against methicillin-resistant Staphylococcus aureus 53016 by broth microdilution method; format: functional; outline: as §1
Staphylococcus aureus [11] = experiment: Antibacterial activity against methicillin-resistant Staphylococcus aureus 34864 by broth microdilution method; format: functional; outline: as §1
Staphylococcus aureus [12] = experiment: Antibacterial activity against methicillin-resistant Staphylococcus aureus by broth microdilution method; format: functional

`CCCCCCCCCCCCCCCCCC(=O)O` [STEARIC ACID] gave an MIC (Staphylococcus aureus [1]) of over 250 µg/mL.
With `CCCCCCCCCCCCCCCCCCCCCOC(=O)NC(CCC(=O)O)(CCC(=O)O)CCC(=O)O` the MIC (Staphylococcus aureus [2]) was 5.3 µg/mL (≈ 9.05 µM), the MIC (Staphylococcus aureus [3]) was 4.5 µg/mL (≈ 7.68 µM) and the MIC (Staphylococcus aureus [4]) was 14 µg/mL (≈ 23.9 µM). It also gave a CMC [5] of 18 µg/mL, an MIC (Staphylococcus aureus [6]) of 7 µg/mL (≈ 11.9 µM) and an EC10 [7] of 31 µg/mL. The MIC (Staphylococcus aureus [8]) was 27 µg/mL (≈ 46.1 µM), the MIC (Staphylococcus aureus [9]) was 7 µg/mL (≈ 11.9 µM) and the MIC (Staphylococcus aureus [10]) was 7 µg/mL (≈ 11.9 µM). For the same molecule, the MIC (Staphylococcus aureus [11]) was 7 µg/mL (≈ 11.9 µM).
`CCCCCCCCCCCCCCCCCCCCCCC(=O)NC(C)(CCC(=O)O)CCC(=O)O` showed an MIC (Staphylococcus aureus [2]) of 3.6 µg/mL (≈ 6.85 µM), an MIC (Staphylococcus aureus [3]) of 1.7 µg/mL (≈ 3.23 µM) and an MIC (Staphylococcus aureus [4]) of 3.6 µg/mL (≈ 6.85 µM). The CMC [5] was 9 µg/mL, the MIC (Staphylococcus aureus [6]) was 3.6 µg/mL (≈ 6.85 µM) and the EC10 [7] was 7.8 µg/mL. For the same molecule, the MIC (Staphylococcus aureus [8]) was 2.2 µg/mL (≈ 4.18 µM), the MIC (Staphylococcus aureus [9]) was 3.6 µg/mL (≈ 6.85 µM) and the MIC (Staphylococcus aureus [10]) was 3.6 µg/mL (≈ 6.85 µM). The MIC (Staphylococcus aureus [11]) was 3.6 µg/mL (≈ 6.85 µM).
In the case of `CCCCCCCCCCCCCCCCCCCCC(=O)NC(C)(CCC(=O)O)CCC(=O)O`, the MIC (Staphylococcus aureus [2]) is reported as 3.6 µg/mL (≈ 7.23 µM), the MIC (Staphylococcus aureus [3]) is reported as 2.2 µg/mL (≈ 4.42 µM) and the MIC (Staphylococcus aureus [4]) is reported as 3.6 µg/mL (≈ 7.23 µM). It also gave a CMC [5] of 9 µg/mL, an MIC (Staphylococcus aureus [6]) of 5.3 µg/mL (≈ 10.6 µM) and an EC10 [7] of 7.8 µg/mL. The MIC (Staphylococcus aureus [8]) was 2.2 µg/mL (≈ 4.42 µM), the MIC (Staphylococcus aureus [9]) was 3.6 µg/mL (≈ 7.23 µM) and the MIC (Staphylococcus aureus [10]) was 3.6 µg/mL (≈ 7.23 µM). The MIC (Staphylococcus aureus [11]) was 3.6 µg/mL (≈ 7.23 µM).
`CCCCCCCCCCCC(=O)O` [DODECANOATE] gave an MIC (Staphylococcus aureus [1]) of 250 µg/mL (≈ 1250 µM) and an MIC (Staphylococcus aureus [12]) of over 250 µg/mL.
`CCCCCCCCCCCCCCCCCCCCCCCNC(=O)NC(CCC(=O)O)(CCC(=O)O)CCC(=O)O` gave an MIC (Staphylococcus aureus [2]) of 11 µg/mL (≈ 17.9 µM), an MIC (Staphylococcus aureus [3]) of 6.8 µg/mL (≈ 11.1 µM) and an MIC (Staphylococcus aureus [4]) of 43 µg/mL (≈ 70.2 µM). It also gave an MIC (Staphylococcus aureus [6]) of 14 µg/mL (≈ 22.8 µM), an EC10 [7] of 31 µg/mL and an MIC (Staphylococcus aureus [8]) of 54 µg/mL (≈ 88.1 µM). The MIC (Staphylococcus aureus [9]) was 14 µg/mL (≈ 22.8 µM), the MIC (Staphylococcus aureus [10]) was 7 µg/mL (≈ 11.4 µM) and the MIC (Staphylococcus aureus [11]) was 11 µg/mL (≈ 17.9 µM).
In the case of `CCCCCCCCCCCCCCCCCCCCCCC(=O)NC(CCC(=O)O)(CCC(=O)O)CCC(=O)O`, the MIC (Staphylococcus aureus [2]) is reported as 7 µg/mL (≈ 12 µM), the MIC (Staphylococcus aureus [3]) is reported as 4.5 µg/mL (≈ 7.71 µM) and the MIC (Staphylococcus aureus [4]) is reported as 14 µg/mL (≈ 24 µM). It also gave a CMC [5] of 18 µg/mL, an MIC (Staphylococcus aureus [6]) of 14 µg/mL (≈ 24 µM) and an EC10 [7] of 31 µg/mL. For the same molecule, the MIC (Staphylococcus aureus [8]) was 54 µg/mL (≈ 92.5 µM), the MIC (Staphylococcus aureus [9]) was 14 µg/mL (≈ 24 µM) and the MIC (Staphylococcus aureus [10]) was 7 µg/mL (≈ 12 µM). For the same molecule, the MIC (Staphylococcus aureus [11]) was 7 µg/mL (≈ 12 µM).
Work on `CCCCCCCCCCCCCCCCCCCCCNC(=O)NC(CCC(=O)O)(CCC(=O)O)CCC(=O)O` yielded an MIC (Staphylococcus aureus [2]) of 7 µg/mL (≈ 12 µM), an MIC (Staphylococcus aureus [3]) of 4.5 µg/mL (≈ 7.69 µM) and an MIC (Staphylococcus aureus [4]) of 28 µg/mL (≈ 47.9 µM). It also gave a CMC [5] of 9 µg/mL, an MIC (Staphylococcus aureus [6]) of 14 µg/mL (≈ 23.9 µM) and an EC10 [7] of 31 µg/mL. The MIC (Staphylococcus aureus [8]) was 54 µg/mL (≈ 92.3 µM), the MIC (Staphylococcus aureus [9]) was 7 µg/mL (≈ 12 µM) and the MIC (Staphylococcus aureus [10]) was 11 µg/mL (≈ 18.8 µM). For the same molecule, the MIC (Staphylococcus aureus [11]) was 11 µg/mL (≈ 18.8 µM).
`CCCCCCCCCCCCCCCCCCCOC(=O)NC(C)(CCC(=O)O)CCC(=O)O` showed an MIC (Staphylococcus aureus [2]) of 2.2 µg/mL (≈ 4.4 µM), an MIC (Staphylococcus aureus [3]) of 2.2 µg/mL (≈ 4.4 µM) and an MIC (Staphylococcus aureus [4]) of 2.2 µg/mL (≈ 4.4 µM). For the same molecule, the CMC [5] was 9 µg/mL, the EC10 [7] was 16 µg/mL and the MIC (Staphylococcus aureus [8]) was 2.2 µg/mL (≈ 4.4 µM). The MIC (Staphylococcus aureus [9]) was 1.7 µg/mL (≈ 3.4 µM), the MIC (Staphylococcus aureus [10]) was 2.2 µg/mL (≈ 4.4 µM) and the MIC (Staphylococcus aureus [11]) was 2.2 µg/mL (≈ 4.4 µM).
For `CCCCCCCCCCCCCC(=O)O` [MYRISTIC ACID], the MIC (Staphylococcus aureus [1]) was 250 µg/mL (≈ 1090 µM) and the MIC (Staphylococcus aureus [12]) was 250 µg/mL (≈ 1090 µM).
`CCCCCCCCCCCCCCCCCCCCCCCOC(=O)NC(CCC(=O)O)(CCC(=O)O)CCC(=O)O` showed an MIC (Staphylococcus aureus [2]) of 5.3 µg/mL (≈ 8.63 µM), an MIC (Staphylococcus aureus [3]) of 4.5 µg/mL (≈ 7.33 µM) and an MIC (Staphylococcus aureus [4]) of 14 µg/mL (≈ 22.8 µM). It also gave a CMC [5] of 18 µg/mL, an MIC (Staphylococcus aureus [6]) of 11 µg/mL (≈ 17.9 µM) and an EC10 [7] of 63 µg/mL. It also gave an MIC (Staphylococcus aureus [8]) of 23 µg/mL (≈ 37.5 µM), an MIC (Staphylococcus aureus [9]) of 7 µg/mL (≈ 11.4 µM) and an MIC (Staphylococcus aureus [10]) of 3.6 µg/mL (≈ 5.86 µM). It also gave an MIC (Staphylococcus aureus [11]) of 3.6 µg/mL (≈ 5.86 µM).
`CCCCCCCCCC(=O)O` [DECANOIC ACID] gave an MIC (Staphylococcus aureus [1]) of 250 µg/mL (≈ 1450 µM) and an MIC (Staphylococcus aureus [12]) of over 250 µg/mL.
Molecule `CCCCCCCCCCCCCCCC(=O)O` [PALMITIC ACID] has an MIC (Staphylococcus aureus [1]) of over 250 µg/mL and an MIC (Staphylococcus aureus [12]) of 250 µg/mL (≈ 975 µM).
For `CCCCCCCCCCCCCCCCCCCCCOC(=O)NC(C)(CCC(=O)O)CCC(=O)O`, the MIC (Staphylococcus aureus [2]) was 4.5 µg/mL (≈ 8.53 µM), the MIC (Staphylococcus aureus [3]) was 2.2 µg/mL (≈ 4.17 µM) and the MIC (Staphylococcus aureus [4]) was 2.2 µg/mL (≈ 4.17 µM). For the same molecule, the CMC [5] was 9 µg/mL, the EC10 [7] was 16 µg/mL and the MIC (Staphylococcus aureus [8]) was 3.4 µg/mL (≈ 6.44 µM). It also gave an MIC (Staphylococcus aureus [9]) of 3.4 µg/mL (≈ 6.44 µM), an MIC (Staphylococcus aureus [10]) of 3.4 µg/mL (≈ 6.44 µM) and an MIC (Staphylococcus aureus [11]) of 4.5 µg/mL (≈ 8.53 µM).
`CN[C@H](CC(C)C)C(=O)N[C@H]1C(=O)N[C@@H](CC(N)=O)C(=O)N[C@H]2C(=O)N[C@H]3C(=O)N[C@H](C(=O)N[C@H](C(=O)O)c4cc(O)cc(O)c4-c4cc3ccc4O)[C@H](O)c3ccc(c(Cl)c3)Oc3cc2cc(c3O[C@@H]2O[C@H](CO)[C@@H](O)[C@H](O)[C@H]2O[C@H]2C[C@](C)(N)[C@H](O)[C@H](C)O2)Oc2ccc(cc2Cl)[C@H]1O` [VANCOMYCIN] gave an MIC (Staphylococcus aureus [3]) of 0.25 µg/mL (≈ 0.173 µM), an MIC (Staphylococcus aureus [4]) of 0.75 µg/mL (≈ 0.518 µM) and an MIC (Staphylococcus aureus [6]) of 0.25 µg/mL (≈ 0.173 µM). The MIC (Staphylococcus aureus [8]) was 0.25 µg/mL (≈ 0.173 µM), the MIC (Staphylococcus aureus [10]) was 0.38 µg/mL (≈ 0.262 µM) and the MIC (Staphylococcus aureus [11]) was 0.38 µg/mL (≈ 0.262 µM).
For `CCCCCCCCCCCCCCCCCCCCC(=O)NC(CCC(=O)O)(CCC(=O)O)CCC(=O)O`, the MIC (Staphylococcus aureus [2]) was 28 µg/mL (≈ 50.4 µM), the MIC (Staphylococcus aureus [3]) was 45 µg/mL (≈ 81 µM) and the MIC (Staphylococcus aureus [4]) was 57 µg/mL (≈ 103 µM). For the same molecule, the CMC [5] was 18 µg/mL, the MIC (Staphylococcus aureus [6]) was 57 µg/mL (≈ 103 µM) and the EC10 [7] was 31 µg/mL. For the same molecule, the MIC (Staphylococcus aureus [8]) was 54 µg/mL (≈ 97.2 µM), the MIC (Staphylococcus aureus [9]) was 28 µg/mL (≈ 50.4 µM) and the MIC (Staphylococcus aureus [10]) was 28 µg/mL (≈ 50.4 µM). It also gave an MIC (Staphylococcus aureus [11]) of 23 µg/mL (≈ 41.4 µM).

From ChEMBL document CHEMBL1772968, “Comparing micellar, hemolytic, and antibacterial properties of di- and tricarboxyl dendritic amphiphiles” (Bioorg Med Chem, 2011)
